Assay [1] deals with A549. As to the kind of experiment: Cytotoxicity against human A549 cells after 24 hrs by MTT assay. The settings on record: A549, 24 h. Type of assay: functional, cell-based. The essentials:
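A549 cells kept in DMEM with 10% FBS and 1% penicillin/streptomycin at 37 °C, 5% CO2, then seeded at 3 × 10³ per well. Exposure 24 h to test agents at 1–12000 nM (DMSO stocks; 0.4% DMSO negative control), 8 wells per concentration. Surviving cells counted by colorimetric MTT (5 mg/mL in PBS). EC50 averaged over three to six experiments.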

The test system of assay [2] is A549. As to the kind of experiment: Effect on microtubule network in human A549 cells assessed as microtubule depolymerization and tubulin clustering at 1 uM after 8 hrs by immunofluorescence microscopic analysis. Type of assay: functional, cell-based. The essentials: (§1)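 A549 cells grown on 11 mm glass coverslips at 2 × 10⁴ cells each. Exposure to compounds at 1 and 5 µM for 8 h at 37 °C, 5% CO2, with 0.5% DMSO as negative control. Cells fixed in 4% paraformaldehyde and stained with mouse monoclonal anti-α-tubulin, then Alexa Fluor488 goat anti-mouse IgG (1:200). Fluorescence microscopy, effect scored semi-quantitatively by '+' grades.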

The next assay relates to A549 (Homo sapiens). In words: Effect on microtubule network in human A549 cells assessed as tubulin clustering formation after 8 hrs by immunofluorescence microscopic analysis.
For assay [3], the system named is A549. In words: Effect on microtubule network in human A549 cells assessed as microtubule depolymerization at 1 uM after 8 hrs by immunofluorescence microscopic analysis. In kind it is functional, cell-based. The essentials: as §1
The test system of assay [4] is A549. As to the kind of experiment: Effect on microtubule network in human A549 cells assessed as microtubule depolymerization and tubulin clustering at 5 uM after 8 hrs by immunofluorescence microscopic analysis. Type of assay: functional, cell-based. The essentials: as §1
The species entered for another assay is Bos taurus. As to the kind of experiment: Inhibition of bovine brain tubulin polymerization after 1 hr. The essentials: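 Purified bovine brain tubulin polymerized with 10% DMSO present and test agent at 10 µM. Incubation 1 h, then preparations examined by Allen video-enhanced microscopy.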
Assay [5] relates to A549. As to the kind of experiment: Effect on microtubule network in human A549 cells assessed as microtubule binding at 1 uM after 8 hrs by immunofluorescence microscopic analysis. Type of assay: functional, cell-based.

Each structure is given as a SMILES string. pEC50: −log10 of the molar value. The source made the active and inactive calls. The rule behind the calls is not given here.

As usually defined, the pEC50 is the negative decadic logarithm of the EC50, by convention in mol/L. In the case of `COc1cc2c(c(OC)c1OC)-c1ccc(OC)c(=O)cc1[C@@H](NC(=O)CCCCCCCC(=O)OC13CC4CC(CC(C4)C1)C3)CC2`, in the assay on A549 [1], the negative logarithm of the EC50 (pEC50) is 7.54.

On to `COc1cc2c(c(OC)c1OC)-c1ccc(OC)c(=O)cc1[C@@H](NC(=O)CCCCC(=O)OC1C3CC4CC(C3)CC1C4)CC2` (stereo not given in full), for which the pEC50 in the assay with A549 [1] is 6.08. For the same compound, the outcome in the assay with A549 [2] was Active.

`COc1cc2c(c(OC)c1OC)-c1ccc(OC)c(=O)cc1[C@@H](NC(=O)CCCCCCCCCCCOC(=O)[C@H](O)[C@@H](NC(=O)OC(C)(C)C)c1ccccc1)CC2`: the pEC50 in the assay on A549 [1] is 7.39. Besides, in the assay on A549 [2], the outcome was Active.

For the compound `COc1cc2c(c(OC)c1OC)-c1ccc(OC)c(=O)cc1[C@@H](NC(=O)CCCCCC(=O)OC1C3CC4CC(C3)CC1C4)CC2` (stereo not given in full), in the assay on A549 [1], the pEC50 is 8.22. In addition, the result in the assay with A549 [2] and with A549 (Homo sapiens) was Active.

In turn, `COc1cc2c(c(OC)c1OC)-c1ccc(OC)c(=O)cc1[C@@H](NC(=O)CCCCCC(=O)Oc1ccccc1)CC2` had a pEC50 in the assay with A549 [1] of 5.24. Also, the result in the assay on A549 [3] was Active.

In the assay on A549 [1], `COc1cc2c(c(OC)c1OC)-c1ccc(OC)c(=O)cc1[C@@H](NC(C)=O)CC2` [COLCHICINE] had a pEC50 of 7.57. Moreover, in the assay with A549 [3], the result was Active.

On to `COc1cc2c(c(OC)c1OC)-c1ccc(OC)c(=O)cc1[C@@H](NC(=O)CCCCCCCC(=O)OC1C3CC4CC(C3)CC1C4)CC2` (stereo not given in full), for which the pEC50 in the assay on A549 [1] is 5.42. Also, the result in the assay with A549 [2] was Active.

With `COc1cc2c(c(OC)c1OC)-c1ccc(OC)c(=O)cc1[C@@H](NC(=O)CCCCCCC(=O)OC1C3CC4CC(C3)CC1C4)CC2` (stereo not given in full), the pEC50 in the assay on A549 [1] is 8.30. For the same compound, the outcome in the assay on A549 [2] was Active.

Consider `COc1cc2c(c(OC)c1OC)-c1ccc(OC)c(=O)cc1[C@@H](NC(=O)CCCCCC(=O)OC(C)C)CC2`, for which the pEC50 in the assay with A549 [1] is 7.52. For the same compound, the result in the assay with A549 [2] was Active.

Take `COC(=O)CCCCCC(=O)N[C@H]1CCc2cc(OC)c(OC)c(OC)c2-c2ccc(OC)c(=O)cc21`: the pEC50 in the assay with A549 [1] is 7.49. In addition, the result with A549 [3] was Active.

As for `COc1cc2c(c(OC)c1OC)-c1ccc(OC)c(=O)cc1[C@@H](NC(=O)CCCCCC(=O)OC13CC4CC(CC(C4)C1)C3)CC2`, the pEC50 in the assay with A549 [1] is 7.96. Besides, in the assay with A549 [2], the result was Active.

Compound `COc1cc2c(c(OC)c1OC)-c1ccc(OC)c(=O)cc1[C@@H](NC(=O)CCCCCCC(=O)OC1C3CC4CC1CC(OC(=O)[C@H](O)[C@@H](NC(=O)OC(C)(C)C)c1ccccc1)(C4)C3)CC2` (mixture of isomers) showed a pEC50 in the assay with A549 [1] of 8.70. For the same compound, the outcome in the assay on A549 [2] was Active.

In the assay with A549 [1], `COc1cc2c(c(OC)c1OC)-c1ccc(OC)c(=O)cc1[C@@H](NC(=O)CCCC(=O)OC1C3CC4CC(C3)CC1C4)CC2` (stereo not given in full) gave a pEC50 of 6.70. Besides, the result with A549 [3] was Active.

On to `COc1cc2c(c(OC)c1OC)-c1ccc(OC)c(=O)cc1[C@@H](NC(=O)CCCCCC(=O)OC1CCCCC1)CC2`, for which, in the assay with A549 [1], the pEC50 was 8.32. Also, the result with A549 [2] was Active.

In the case of `COc1cc2c(c(OC)c1OC)-c1ccc(OC)c(=O)cc1[C@@H](NC(=O)CCCCCC(=O)OC1C3CC4CC1CC(OC(=O)[C@H](O)[C@@H](NC(=O)OC(C)(C)C)c1ccccc1)(C4)C3)CC2` (mixture of isomers), the pEC50 in the assay on A549 [1] is 7.14. The result in the assay with A549 [4] and in the assay on A549 [2] was Active. Also, in the assay listed under Bos taurus, the inhibition entry was “Active”.

In the assay on A549 [1], `COc1cc2c(c(OC)c1OC)-c1ccc(OC)c(=O)cc1[C@@H](NC(=O)CCCC(=O)OC1C3CC4CC1CC(OC(=O)[C@H](O)[C@@H](NC(=O)OC(C)(C)C)c1ccccc1)(C4)C3)CC2` (mixture of isomers) had a pEC50 of 6.66.

On to `CC(=O)O[C@H]1C(=O)[C@@]2(C)[C@H]([C@H](OC(=O)c3ccccc3)[C@]3(O)C[C@H](OC(=O)[C@H](O)[C@@H](NC(=O)c4ccccc4)c4ccccc4)C(C)=C1C3(C)C)[C@]1(OC(C)=O)CO[C@@H]1C[C@@H]2O` [PACLITAXEL], for which, in the assay with A549 [1], the negative-log EC50 (pEC50) was 8.34. Also, the result in the assay with A549 [5] was Active.

These data come from ChEMBL document CHEMBL1817610, “Synthesis and SAR requirements of adamantane-colchicine conjugates with both microtubule depolymerizing and tubulin clustering activities” (Bioorg Med Chem, 2011).
